# STK33 kinase inh: inhibitors of human STK33 kinase | Q9BYT3 | purified STK33, MBP phosphorylation, ADP-Glo luminescence | inhibition, % at 10 µM | actives 0.073% (n = 320,000);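 active = inhibition at or above 25%, using the most active replicate where run in duplicate; inactive = inhibition below 25%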
# Target sequence (Q9BYT3 whole entry, looked up): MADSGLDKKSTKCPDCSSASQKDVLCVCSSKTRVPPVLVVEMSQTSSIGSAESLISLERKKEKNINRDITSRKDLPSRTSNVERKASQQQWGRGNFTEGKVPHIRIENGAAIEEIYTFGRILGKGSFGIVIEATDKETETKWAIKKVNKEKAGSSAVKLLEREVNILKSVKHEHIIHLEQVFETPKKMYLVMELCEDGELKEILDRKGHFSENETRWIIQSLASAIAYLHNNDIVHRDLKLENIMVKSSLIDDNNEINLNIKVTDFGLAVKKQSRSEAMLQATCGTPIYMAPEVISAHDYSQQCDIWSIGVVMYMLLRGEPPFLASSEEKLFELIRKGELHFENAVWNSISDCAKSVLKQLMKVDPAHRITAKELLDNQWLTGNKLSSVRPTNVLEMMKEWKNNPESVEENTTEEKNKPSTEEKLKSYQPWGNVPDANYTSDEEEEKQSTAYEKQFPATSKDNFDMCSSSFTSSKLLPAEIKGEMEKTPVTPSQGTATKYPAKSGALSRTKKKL
# GSK3A inh: human GSK-3 alpha kinase inhibition; P49840; ADP-Glo luminescence, 60 min; inhibition, % at 10 µM; actives 0.1% (n = 320,000); AID 2650;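 active = more than half of replicates show inhibition above 20%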;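 also: GST-tagged GSK-3 alpha with peptide substrate and 25 µM ATP; 0% = DMSO neutral wells and 100% = GW8510 positive control wells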
# Dyrk1A ADPGlo: inhibitors of rat Dyrk1A kinase | Q63470 | ADP-Glo luminescence, NFATc1 peptide | inhibition, % at 12.5 µM | actives 0.43% (n = 310,000) | AID 504441; in the data active = inhibition above about 50%;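 also: plate controls were vehicle with enzyme for no effect and no enzyme for full effect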
# GSK3beta inhib: human GSK3beta kinase inhibition. AID 2097. actives 0.038% (n = 300,000). GST-GSK3beta kinase, ADP-Glo luminescence, 60 min; stronger effect = lower value. activity score (negative = inhibition), % at 10 µM;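 active = more than half of replicate wells score below -50%, meaning over 50% inhibition versus plate controls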;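 also: 0% = median DMSO wells and -100% = median GW8510 positive control wells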
#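 Test system: GST-tagged human GSK3beta kinase, cell-free; evaluation: activity score scaled between in-plate DMSO and GW8510 controls; measured by: ADP-Glo luminescence; incubation: 60 min reaction, RT; benchmarks: DMSO and 20 µM GW8510; reagent: peptide substrate plus 25 µM ATP (final); medium: Tris/MgCl2 kinase buffer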
# ADP-Glo artifact: ADP-Glo luciferase interference, Dyrk1A counter-screen; shares compounds with Dyrk1A ADPGlo; ADP-Glo luciferase artifact assay, no Dyrk1A, luminescence; AC50, µM (titrated, usually from 12 µM), without a hit: at the highest dose activity change, negative = inhibition; 1,300 tested, under 10 active;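 active = fitted half-maximal dose AC50 no more than ten times the top valid tested dose, with luminescence dropping as dose rises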
# * hit, by the source's call; . = not tested or not shown; ! = not active in a repeat. The full list was thinned out, with hits kept by preference.
SMILES,STK33 kinase inh,GSK3A inh,Dyrk1A ADPGlo,GSK3beta inhib,ADP-Glo artifact
C=C1CC(C(=O)N/N=C/c2ccccc2)C1,-1,-2,4,0,.
c1cnc2ncc3sccc3c2c1,-1,2,59*,4,9%
COc1ccc(-c2cc(NCCc3ccncc3)n3ncnc3n2)cc1,0,18,51*,1,5%
Oc1ccc(/C=N/n2c(-c3ccccc3)n[nH]c2=S)cc1Br,8,10,56*,-6,11%
CC1OC(OCC2OC(Oc3c(-c4ccc(O)cc4)oc4cc(O)cc(O)c4c3=O)C(O)C(O)C2O)C(O)C(O)C1O (configuration not stated),0,12,53*,-22,8%
O=C(Cc1cccc(NC(=O)C2CCCN(C(=O)C3CCCCC3)C2)c1)Nc1cccc(C(=O)N2CCCC2)c1 (configuration not stated),1,-2,4,.,.
COc1cccc(NC(=O)c2ccncc2)c1,1,6,11,1,.
Cc1ccc(C)c(N2CC(C(=O)Nc3cc(C)on3)CC2=O)c1 (configuration not stated),1,2,-5,2,.
COc1ccc2nc3c(cc2c1)c(NC(=O)c1cccs1)nn3CC(C)C,5,73*,89*,-92*,9%
CC(C)NC(=O)Nc1cccc2c1O[C@H](CN(C)C(=O)NC1CCCCC1)[C@H](C)CN([C@H](C)CO)C2=O,-1,2,51*,.,9%
O=C(c1cc[n+]([O-])cc1)N1CCCC(N2CCN(c3cccc(C(F)(F)F)c3)CC2)C1 (configuration not stated),0,0,-4,-3,.
C=CCNC(=S)Nc1ccc2cn[nH]c2c1,24,23,70*,-6,7%
CN(c1ncnc(N)c1[N+](=O)[O-])C1CCCCC1,3,22,17,-33,.
CCCC(=O)Nc1nc(-c2ccc3c(c2)OCCO3)cs1,0,-1,55*,.,10%
CCOC(=O)CSC1=NC(=O)/C(=C\c2ccc(OC(C)=O)cc2)S1,12,13,86*,-13,9%
CCCN(Cc1nnc(-c2ccccc2Cl)o1)C(=O)c1cc([N+](=O)[O-])cc([N+](=O)[O-])c1,-1,-1,8,-1,.
CCc1ccc(C(=O)Nc2nc(C)cs2)s1,1,1,8,-4,.
O=C1c2c(O)ccc(O)c2C(=O)c2c(NCCNCCO)ccc(NCCNCCO)c21,66*,62*,52*,.,3%
CCc1ccccc1NC(=O)C1CCCN(S(=O)(=O)c2ccc3c(c2)CC(C)N3C(C)=O)C1 (configuration not stated),0,0,56*,-5,8%
O=c1cc(-c2ccc(O)cc2)oc2c1ccc1ccccc12,-2,-3,.,.,.
O=C(Nc1ccccc1O)c1csc2c1CCCC2,-2,-1,4,2,.
c1ccc(Cc2nnc3sc(-c4ccc5c(c4)OCO5)nn23)cc1,-1,1,15,-2,.
COc1ccc(C(=O)CN2C(=O)NC3(CCCCCC3)C2=O)cc1,-1,-3,-5,1,.
O=C(Nc1ccc(Cl)cc1)Nc1ccc2c(c1)N1CCN=C1S2,1,-1,68*,-1,10%
c1csc(CNc2ncnc3ccc(-c4ccoc4)cc23)c1,2,1,74*,.,10%
SMILES,STK33 kinase inh,GSK3A inh,Dyrk1A ADPGlo,GSK3beta inhib,ADP-Glo artifact
COc1ccc(C(=O)COC(=O)c2cc(=O)[nH]c3ccccc23)c(OC)c1,-2,-3,16,-1,.
C/C(=N/Nc1ccnc2cc(Cl)ccc12)c1ccc(N)cc1,6,0,-16,-1,.
Cc1cc(C)nc(SCC(=O)Nc2ncccn2)n1,-1,-1,.,-2,.
COc1ccc(/C=N/NC(=O)c2nnn(-c3nonc3N)c2-c2cccs2)cc1OC,1,36,16,-1,.
COc1ccc(-n2nc(C(=O)NCC(=O)NCc3cccc(F)c3)c3ccccc3c2=O)cc1Cl,-1,-3,-7,0,.
Cc1c(O)ccc2c(CN(C)Cc3ccccc3)cc(=O)oc12,-1,5,59*,-2,8%
CS(=O)(=O)Nc1ccc(-c2cc(/C=C3\SC(N)=NC3=O)c[nH]c2=O)cc1,39*,37,86*,-2,8%
COc1ccc2c(c1)C(=NN)c1cc(OC)ccc1-2,5,1,79*,-3,6%
O=C(Nc1ccc2ccccc2n1)c1ccccc1,1,-2,51*,0,8%
Cc1nc(NC(=O)c2ccccc2)sc1-c1csc(NCc2ccco2)n1,.,.,67*,-3,7%
O=C(CSCC(=O)Nc1nc(-c2ccc3c(c2)OCO3)cs1)Nc1nccs1,1,1,0,0,.
CC[N+](C)(C)CC/C=C1/c2ccccc2Sc2ccc(Cl)cc21,-1,0,.,-5,.
COc1cc(C2c3sc(=O)[nH]c3SC3C(=O)N(c4ccc(C)cc4)C(=O)C32)ccc1O (configuration not stated),31*,5,33,1,.
NC(N)=NC(=O)c1nc(Cl)c(N)nc1N,2,0,64*!,0,9%
Oc1ccc2nnc3c(Br)cnn3c2c1,11,21,77*,-7,10%
c1ccc(-c2nnc(CSc3ccc4c(c3)OCCO4)o2)cc1,1,1,54*,1,14%
CCCCn1c(N)c(N(CCOC)C(=O)c2cc(=O)[nH]c3ccccc23)c(=O)[nH]c1=O,0,-1,-6,.,.
Nc1nonc1-n1nnc(C(=O)N/N=C/c2ccccc2F)c1-c1cccs1,2,64*,36,0,.
CCn1cc(CN2CCC(n3nccc3NC(=O)C(OC)c3ccccc3)CC2)cn1 (configuration not stated),-1,0,.,1,.
CCC(C)NC(=O)C1CCCN(S(=O)(=O)c2ccc3c(c2)CC(C)N3C(=O)C2CC2)C1 (configuration not stated),-2,1,58*,2,11%
CCC(=O)c1ccc(OCC(=O)NCCc2ccccn2)cc1,-2,-1,5,-1,.
N#CCC(N)=C(C#N)C#N,2,10,69*,-3,8%
O=C1C=CC(O)(c2cc(=O)c3c(O)cc(O)cc3o2)C=C1,38*,26,51*,-1,8%
O=C(O)c1ccc(-n2cc(-c3cc4ccccc4oc3=O)[nH]c2=S)cc1,.,.,67*,.,9%
Nc1nc(N)nc(-c2ccc(Cl)c(Cl)c2)n1,4,13,84*,.,7%
COC(=O)c1[nH]c2cc(OC)ccc2c1N,2,.,75*,1,10%
CCc1cccc2c1NC(=O)C2(O)CC(=O)c1cccs1 (configuration not stated),-1,-2,0,1,.
O=C(Nc1ccc(F)cc1F)c1csc(-c2ccncc2)n1,1,2,52*,-3,7%
COc1ccccc1NS(=O)(=O)c1ccc(C(=O)NCC(c2ccco2)N2CCCCC2)cc1 (configuration not stated),.,.,5,.,.
O=c1c2c(O)cc(O)cc2oc2ccc(O)c(O[C@@H]3O[C@H](CO)[C@@H](O)[C@H](O)[C@H]3O[C@H]3O[C@H](CO)[C@@H](O)[C@H](O)[C@H]3O)c12,4,19,79*,.,10%
